Legend:
Rattus norvegicus [1] = species: Rattus norvegicus; assay: Serum cholesterol level in male Sprague-Dawley rats (fed with high cholesterol semisynthetic diet) after 4 days of treatment.; format: functional, organism-based
Procedure, shortened: (§1)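 Male Sprague-Dawley rats on a high-cholesterol semisynthetic diet for 1 week, then stratified-randomized into groups of six. Dosing was 0.3 mmol/kg twice daily by intragastric route in 0.25% methylcellulose for 1 week; controls received vehicle. Serum cholesterol was measured after 4 and 7 days of dosing. Values are mean ± SD of six rats.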

Rattus norvegicus [2] = species: Rattus norvegicus; assay: Serum cholesterol level in male Sprague-Dawley rats (fed with high cholesterol semisynthetic diet)before the treatment.; format: functional, organism-based
Procedure, shortened: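 Male Sprague-Dawley rats fed a high-cholesterol semisynthetic diet for 1 week. Blood was drawn from the orbital plexus under ether anaesthesia before dosing (day -1) for serum cholesterol, which was used to stratify-randomize groups of six. Values are mean ± SD of six rats.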

Rattus norvegicus [3] = species: Rattus norvegicus; assay: Serum cholesterol level in male Sprague-Dawley rats (fed with high cholesterol semisynthetic diet) after 7 days of treatment; format: functional, organism-based; procedure, shortened: as §1
Homo sapiens [4] = species: Homo sapiens; assay: Inhibition against platelet aggregation induced by adenosine diphosphate (ADP) in vitro; format: functional
Procedure, shortened: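 Human platelet-rich plasma from drug-free volunteers; compound preincubated 1 min before ADP (1–3 μM, lowest level giving maximal transmittance change). Aggregation followed by aggregometer for 6 min; IC50 for inhibition of the second phase of maximal aggregation, mean ± SEM, n = 4–10 donors.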

Rattus norvegicus [5] = species: Rattus norvegicus; assay: Liver cholesterol level in male Sprague-Dawley rats (fed with high cholesterol semisynthetic diet) after 1 week of treatment.; format: functional
Procedure, shortened: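 Rats prefed high-cholesterol semisynthetic diet 1 week, then stratified by serum cholesterol into groups of six. Dosed 0.3 mmol/kg intragastrically twice daily in 0.25% methylcellulose for 1 week; controls got vehicle. Livers removed after exsanguination; cholesterol measured in lipid extracts. Mean ± SD, six rats.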

Homo sapiens [6] = species: Homo sapiens; assay: Inhibition against platelet aggregation induced by arachidonic acid(AA) in vitro; format: functional
Procedure, shortened: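 Human platelet-rich plasma from drug-free volunteers; compound preincubated 1 min before arachidonic acid (300–500 μM, lowest level giving maximal transmittance change). Aggregation read by aggregometer over 4 min; IC50 for inhibition of maximal aggregation, mean ± SEM, n = 4–10 donors.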

Rattus norvegicus [7] = species: Rattus norvegicus; assay: Inhibition against chloride conductance in rat extensor digitorum longus(EDL) muscle fibers in vitro; format: functional
Procedure, shortened: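 Rat EDL fibres (Charles River Sprague-Dawley, normal diet) studied in vitro by square-pulse microelectrode method in normal and chloride-free medium at several drug concentrations. Chloride conductance = membrane conductance in normal minus chloride-free solution. Conductance–concentration curves fit to single-site binding equation by nonlinear least squares to give IC50 ± SD; 7–79 fibres from 2–16 muscles per concentration.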

Work on C[C@@H](Oc1ccc(Cl)cc1)C(=O)O yielded a Serum cholesterol (Rattus norvegicus [1]) of 116 mg/dL, a Serum cholesterol (Rattus norvegicus [2]) of 276 mg/dL and a Serum cholesterol (Rattus norvegicus [3]) of 119 mg/dL. For the same molecule, the IC50 (Homo sapiens [4]) was 201 µM, the Liver cholesterol (Rattus norvegicus [5]) was 40.8 mg (g of tissue)-1 and the IC50 (Homo sapiens [6]) was 253 µM. For the same molecule, the IC50 (Rattus norvegicus [7]) was over 230 µM.

CC(C)(Oc1ccc(Cl)cc1)C(=O)O [CLOFIBRIC ACID] gave a Serum cholesterol (Rattus norvegicus [1]) of 113 mg/dL, a Serum cholesterol (Rattus norvegicus [2]) of 271 mg/dL and a Serum cholesterol (Rattus norvegicus [3]) of 149 mg/dL. For the same molecule, the IC50 (Homo sapiens [4]) was 1240 µM, the Liver cholesterol (Rattus norvegicus [5]) was 41.9 mg (g of tissue)-1 and the IC50 (Homo sapiens [6]) was over 4000 µM.

C[C@H](Oc1ccc(Cl)cc1)C(=O)O showed a Serum cholesterol (Rattus norvegicus [1]) of 107 mg/dL, a Serum cholesterol (Rattus norvegicus [2]) of 279 mg/dL and a Serum cholesterol (Rattus norvegicus [3]) of 184 mg/dL. The IC50 (Homo sapiens [4]) was 998 µM, the Liver cholesterol (Rattus norvegicus [5]) was 45.4 mg (g of tissue)-1 and the IC50 (Homo sapiens [6]) was 1120 µM.

CC[C@H](Oc1ccc(Cl)cc1)C(=O)O showed a Serum cholesterol (Rattus norvegicus [1]) of 174 mg/dL, a Serum cholesterol (Rattus norvegicus [2]) of 278 mg/dL and a Serum cholesterol (Rattus norvegicus [3]) of 193 mg/dL. For the same molecule, the IC50 (Homo sapiens [4]) was 1180 µM, the Liver cholesterol (Rattus norvegicus [5]) was 37.2 mg (g of tissue)-1 and the IC50 (Homo sapiens [6]) was 1600 µM.

For CC[C@@H](Oc1ccc(Cl)cc1)C(=O)O, the Serum cholesterol (Rattus norvegicus [1]) was 158 mg/dL, the Serum cholesterol (Rattus norvegicus [2]) was 275 mg/dL and the Serum cholesterol (Rattus norvegicus [3]) was 184 mg/dL. The IC50 (Homo sapiens [4]) was 686 µM, the Liver cholesterol (Rattus norvegicus [5]) was 34.8 mg (g of tissue)-1 and the IC50 (Homo sapiens [6]) was 721 µM. It also gave an IC50 (Rattus norvegicus [7]) of over 230 µM.

From ChEMBL document CHEMBL1123854, “Dissociation of hypolipidemic and antiplatelet actions from adverse myotonic effects of clofibric acid related enantiomers” (J Med Chem, 1987)
